This is an account of results in ChEMBL document CHEMBL1126568, “Nucleosides and nucleotides. 122. 2'-C-cyano-2'-deoxy-1-beta-D-arabinofuranosylcytosine and its derivatives. A new class of nucleoside with a broad antitumor spectrum” (J Med Chem, 1993).

Bounds are passed on as bounds.

One assay concerns SW48. The experiment in a line: Tested in vitro against SW-48 human colon adenocarcinoma. The format is functional, cell-based. A digest of the protocol:
(§1)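 MTT growth assay: 2 × 10³ cells/well exposed to compound or left untreated for 72 h. MTT then added for 4 h more; formazan dissolved in DMSO and OD read at 540 nm. % inhibition = [1 − OD sample/OD control] × 100. IC₅₀ (μM) is the concentration giving 50% growth inhibition. Single-concentration inhibition measured at 100 μg/mL.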

The test system of another assay is MCF7. Nature of the assay: Tested in vitro against MCF-7 human breast adenocarcinoma. The class given is functional, cell-based. In outline:
as §1

Assay [1] in a line: Percent inhibition against human oral epidermoid carcinoma KB cells at 100 ug/mL. The format is functional. A digest of the protocol:
as §1

The test system of another assay is MKN-45. Nature of the assay: Tested in vitro against MKN-45 human stomach adenocarcinoma. The class given is functional, cell-based. The settings on record: MKN-45, Stomach. A digest of the protocol:
as §1

The subject of another assay is ST-KM-1. Nature of the assay: Tested in vitro against ST-KM human stomach adenocarcinoma. The format is functional, cell-based. The settings on record: ST-KM-1, Stomach. In outline:
as §1

A further assay deals with COLO 320. Nature of the assay: Tested in vitro against colo-320 human colon adenocarcinoma. The format is functional, cell-based. The settings on record: COLO 320, Colon. A digest of the protocol:
as §1

The next assay has as its system HT-1080. Nature of the assay: Tested in vitro against HT1080 cell line human fibrosarcoma. The format is functional, cell-based. A digest of the protocol: as §1
Another assay concerns HOS-TE85. The experiment in a line: Tested in vitro against MNNG/HOS cell line human osteosarcoma. The class given is functional, cell-based. In outline: as §1
Another assay relates to PC-8. The experiment in a line: Tested in vitro against PC-8 human lung adenocarcinoma. The format is functional, cell-based. In outline:
as §1

Assay [2] concerns L1210. The experiment in a line: Tested in vitro inhibitory activity against murine leukemia L1210. The class given is functional, cell-based. The settings on record: Mus musculus. In outline:
as §1

The next assay relates to PC-9. The experiment in a line: Tested in vitro against PC-9 human lung adenocarcinoma. The class given is functional, cell-based. A digest of the protocol:
as §1

Assay [3] relates to KATO III stomach cancer cell line. The experiment in a line: Tested in vitro against KATO-III human stomach adenocarcinoma. The class given is functional, cell-based. In outline: as §1
The next assay concerns PC-13. The experiment in a line: Tested in vitro against PC-13 human lung large cell carcinoma. The format is functional, cell-based. A digest of the protocol: as §1
The test system of the next assay is OST. The experiment in a line: Tested in vitro against OST human osteosarcoma. The format is functional, cell-based. In outline:
as §1

The next assay concerns KKLS. The experiment in a line: Tested in vitro against KKLS human stomach adenocarcinoma. The class given is functional, cell-based. A digest of the protocol:
as §1

For a further assay, the system named is A-375. The experiment in a line: Tested in vitro against A-375 cell line human melanoma. The class given is functional, cell-based. A digest of the protocol: as §1
The subject of another assay is QG-95. Nature of the assay: Tested in vitro against QG-95 human squamous cell carcinoma. The class given is functional, cell-based. In outline: as §1
In assay [4] the test system is L1210. Nature of the assay: Percent inhibition against murine leukemia L1210 at 100 ug/mL. The class given is functional. The settings on record: Mus musculus. In outline:
as §1

Take `N#CC1=C[C@@H](CO)O[C@H]1n1ccc(N)nc1=O`: the IC50 in the assay on SW48 is 273 µM; in the assay on MCF7, 299 µM; in the assay on MKN-45 it was 376 µM; with ST-KM-1, 350 µM; in the assay on COLO 320 it was 150 µM; in the assay with HT-1080, 248 µM. For the same molecule, the IC50 in the assay with HOS-TE85 was 205 µM; in the assay on PC-8, over 430 µM; in the assay with L1210 [2], 261 µM; in the assay on PC-9, over 430 µM; in [3], 31.6 µM; in the assay on PC-13, 363 µM. The IC50 was 235 µM in the assay on OST, over 430 µM in the assay on KKLS, 145 µM with A-375 and 427 µM in the assay on QG-95. Moreover, the inhibition at 100 µg/mL in [1] turned out to be 46.8%.

Take `N#C[C@H]1C(O)[C@@H](CO)O[C@H]1n1ccc(=O)[nH]c1=O` (some centres undefined): the results for the inhibition at 100 µg/mL (in assay [1]; in the assay on L1210 [4]) were 8.4% and 10.2%, respectively.
